# An excerpt weighted towards active compounds, which were near 1.3% of everything screened.
# TbHK1 inh: blocks Trypanosoma brucei hexokinase 1 activity; recombinant TbHK1, G6PDH-coupled NADH A340; inhibition, % at 10 µM; 220,000 compounds, 0.11% hits; AID 1430;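 active = inhibition of 50% or more in the single-dose primary screen; inactive = inhibition below 50%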
# HKDC1 inhibitor: HKDC1 (human) hexokinase inhibition; recombinant HKDC1, G6PDH/diaphorase resazurin coupled fluorescence; AID 493160; 340,000 compounds, 0.16% hits; Q2TB90; inhibition, % at 20 µM;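 active = inhibition above about 35% when tested at 20 µM, limit read from the data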;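 note: plate controls were DMSO wells with enzyme for no effect and DMSO wells lacking enzyme for full effect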
# Target sequence (Q2TB90 whole entry, looked up): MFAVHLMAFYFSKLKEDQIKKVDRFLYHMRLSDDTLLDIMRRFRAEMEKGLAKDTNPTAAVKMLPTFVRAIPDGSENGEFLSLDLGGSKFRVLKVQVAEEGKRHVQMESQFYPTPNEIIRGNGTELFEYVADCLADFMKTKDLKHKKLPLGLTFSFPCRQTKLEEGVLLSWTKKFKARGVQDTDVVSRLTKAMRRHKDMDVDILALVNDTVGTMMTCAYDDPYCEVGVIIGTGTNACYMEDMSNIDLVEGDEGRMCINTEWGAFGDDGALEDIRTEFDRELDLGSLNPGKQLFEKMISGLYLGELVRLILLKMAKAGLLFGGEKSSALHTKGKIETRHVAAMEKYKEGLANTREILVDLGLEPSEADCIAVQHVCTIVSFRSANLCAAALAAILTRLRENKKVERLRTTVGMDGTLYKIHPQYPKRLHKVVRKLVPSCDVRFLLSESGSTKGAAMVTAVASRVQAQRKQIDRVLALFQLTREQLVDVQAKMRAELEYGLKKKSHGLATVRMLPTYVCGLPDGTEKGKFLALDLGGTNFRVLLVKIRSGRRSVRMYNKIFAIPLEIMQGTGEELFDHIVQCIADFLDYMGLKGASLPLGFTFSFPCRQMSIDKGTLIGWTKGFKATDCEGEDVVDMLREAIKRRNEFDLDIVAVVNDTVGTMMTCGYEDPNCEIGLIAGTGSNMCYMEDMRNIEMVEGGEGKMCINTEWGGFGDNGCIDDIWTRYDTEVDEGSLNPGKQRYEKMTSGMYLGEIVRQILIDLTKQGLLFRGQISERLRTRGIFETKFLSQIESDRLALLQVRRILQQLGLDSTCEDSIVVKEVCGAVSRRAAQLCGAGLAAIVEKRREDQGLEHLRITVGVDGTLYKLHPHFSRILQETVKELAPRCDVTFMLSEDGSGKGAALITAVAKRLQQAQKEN
#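 System: Recombinant HKDC1 hexokinase | Amount: HKDC1 at 5 µg/mL | Reagent: Glucose with 1 mM ATP | Doses: Single 20 µM dose | Incubation: Reaction time 90 min, room temperature, protected from light | Signal: Coupled resazurin fluorescence, excitation 525 nm, emission 613 nm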
# Diaph inh CS: diaphorase inhibition or chemical oxidation counter-screen | diaphorase resazurin-to-resorufin fluorescence, NADH, 16 min; bacterial (C. kluyveri) enzyme, not human | inhibition, % at 20 µM | 190,000 compounds, 0.69% hits;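 active = primary screen inhibition at 20 µM above a set limit, cut at about 50% in these data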;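 note: plate controls were DMSO with full reaction for no effect and wells lacking NADH for full effect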
#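 material = Clostridium kluyveri diaphorase enzyme | amount = 0.14 U/mL diaphorase, enzyme working solution | schedule = incubation 16 min, room temperature | detection = fluorescence of resorufin formed from resazurin, Ex 544/Em 590 nm | benchmarks = positive control minus NADH, DMSO neutral control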
# PfG6PD inh: PfG6PD (Plasmodium falciparum) enzyme inhibition; PfGluPho enzyme, NADPH resazurin-diaphorase fluorescence; inhibition, % at 20 µM; 350,000 compounds, 0.78% hits; AID 504690;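 active = inhibition reaching at least a set limit at 20 µM in the primary screen, cut at about 59% in these data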;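 note: 0% = DMSO wells with substrate and 100% = DMSO wells lacking glucose-6-phosphate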
# G6PDH counter: inhibits Leuconostoc G6PDH, flagging false hits in G6PDH-based assays; Purified L. mesenteroides G6PDH, diaphorase/resazurin coupled fluorescence, 45 min; inhibition, % at 5 µM; 200,000 compounds, 0.12% hits; AID 1020; in the data active = inhibition above about 50%
# Diaph act CS: diaphorase activation or chemical reduction counter-screen; Diaphorase/resazurin coupled assay, resorufin fluorescence, 16 min; stronger effect = higher value; 1 = vehicle wells, 0 = NADH-free wells; AID 1229; activation factor at 20 µM; 190,000 compounds, 0.005% hits;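 active = diaphorase activity raised at least twofold by the compound at 20 µM; inactive = activation factor below 2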
#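 Material: Purified diaphorase enzyme from Clostridium kluyveri | Buffer or medium: 50 mM HEPES pH 7.4 with 4.542 mM MgCl2, 0.005% Tween 20 | Times: 16 min enzyme reaction, ambient temperature | Signal: Red resorufin fluorescence at 544/590 nm excitation/emission | Measure: Increased resorufin signal from activators or reducing compounds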
# * marks the source's active call; other numbers are inactive results; / = not tested or not shown.
SMILES,TbHK1 inh,HKDC1 inhibitor,Diaph inh CS,PfG6PD inh,G6PDH counter,Diaph act CS
CNC[C@H](O)c1ccc(O)c(O)c1,0,-1,59*,31,64*,0.4
CC(C)CCNc1nnnc2c1sc1nc(N3CCOCC3)c3c(c12)CC(C)(C)SC3,-25,8,28,-1,-1,0.7
Cc1ccc(NCC(=O)N=Nc2c(O)[nH]c3ccc([N+](=O)[O-])cc23)cc1,-39,5,/,2,/,/
C/C(=N/NC(=O)c1cc(O)c(O)c(O)c1)c1ccc([N+](=O)[O-])cc1,-2,19,75*,38,9,0.2
COc1ccc(CNC(=O)c2c(C)oc3c2C(=O)c2ccccc2C3=O)cc1,-5,12,11,31,62*,0.9
N=c1c(S(=O)(=O)c2ccccc2)cc2c(=O)n3ccccc3nc2n1Cc1ccco1,-8,5,51*,15,0,0.5
OCCC1CN(Cc2ccc3cccc(F)c3n2)CCN1Cc1ccccc1 (stereo not given),/,-1,/,-3,/,/
COc1ccc(NC(=O)Nc2ccc(O)c3ccccc23)cc1,/,24,/,72*,/,/
O=C(N/N=C/c1cc(Br)cc(Br)c1O)c1ccncc1,4,-34,52*,-30,-10,0.5
O=C1C=CC(=O)N1c1cccc(-c2ccccc2)c1,8,7,/,98*,/,/
O=[N+]([O-])C1=CC=C2C(=NC3(CCCCC3)N2O)C1=NCCc1ccccc1,-6,0,63*,-11,15,0.4
Cc1ccc(N/C(CSC(N)=O)=N/S(=O)(=O)c2ccccc2)cc1,4,-3,0,-5,9,1
COc1cccc2cc(-c3ccnc(=S)[nH]3)oc12,-20,/,58*,/,-5,0.4
Cc1ccc2nc3c(cc(S(=O)(=O)c4ccccc4)c(=N)n3Cc3ccco3)c(=O)n2c1,-10,1,52*,5,-2,0.5
O=[N+]([O-])c1ccccc1NC(=S)N/N=C/c1ccc(O)c(O)c1,-29,-3,72*,0,11,0.3
CCn1c2ccccc2c2nnc(SCc3cc(=O)n4ccsc4n3)nc21,/,/,77*,/,2,0.2
COc1cc([N+](=O)[O-])cc(/C=N/NC(=O)C(C)Nc2cccc3ccccc23)c1O (stereo not given),-12,8,70*,-21,-16,0.3
N=C1C=CC=C2C1=NC1(CCCCC1)N2O,-11,1,64*,23,-24,0.4
COc1cc2c(cc1OC)CN(Cc1cc(OC)c(O)c(OC)c1)CC2,4,1,26,14,53*,0.7
COc1ccc(NC(=S)N2CCC3CC2c2c(Cl)cccc23)c(OC)c1 (stereo not given),/,/,/,-12,/,/
O=C(O)CN1C(=O)/C(=C2\C(=O)N(Cc3ccccc3Cl)c3ccccc32)SC1=S,/,51*,/,-9,/,/
Cc1ccc(CNC(=O)c2ccc(N3CCC4(CC3)CC(c3ccccc3)=NO4)c(NC(=O)c3c(Cl)cccc3Cl)c2)cc1,/,-9,/,9,/,/
Cc1cc(=O)n2c3ccccc3n(C)c2n1,/,-2,/,-14,/,/
Cc1nc2ccc(Cl)cc2n1C,/,/,/,-10,/,/
COc1ccccc1NC(=O)CSc1ccc(-c2cccs2)nn1,-3,29,57*,38,2,0.4
SMILES,TbHK1 inh,HKDC1 inhibitor,Diaph inh CS,PfG6PD inh,G6PDH counter,Diaph act CS
COc1cc(C(=O)ON=C2C(C)=CC(=O)C=C2C)cc(OC)c1OC,-4,-1,76*,50,2,0.2
Cc1cc(C)c(S(=O)(=O)NC2CC3CCC2C3)c(C)c1 (stereo not given),/,0,/,-36,/,/
CCOC(=O)c1csc(NC(=O)CSc2nnnn2-c2ccc(OC)cc2)n1,-3,-4,14,-18,2,0.9
O=S(=O)(Nc1ccc(NS(=O)(=O)c2ccccc2)c2ccccc12)c1ccccc1,/,/,/,-17,/,/
O=C(CSc1n[nH]c(-c2ccccc2)n1)c1ccc(O)c(O)c1,-8,1,71*,30,12,0.3
Cc1onc(-c2c(F)cccc2Cl)c1C(=O)OCC(=O)N(C)c1ccccc1,/,/,/,7,/,/
O=C(NC(=S)NCCN1CCOCC1)c1ccc(F)cc1,1,4,7,3,12,0.9
COc1ccccc1N1CCN(Cc2ccc(O)c3ncccc23)CC1,16,-7,57*,-16,29,0.4
Cc1nc2c3cc(F)ccc3n(Cc3ccccc3F)c2s1,0,-3,9,-1,0,0.9
CN(/C=C/C(=C/C=[N+](C)c1ccccc1)OCCCS(=O)(=O)[O-])c1ccccc1,6,-8,25,-16,-2,0.8
C=CCn1c(Cc2ccc(OC)cc2)nnc1SCC(=O)NCCc1ccccc1,2,-12,10,-4,16,0.9
C=CC#CC[N+]1(CC#Cc2ccccc2)CCOCC1,16,34,-47,72*,1,1.5
c1ccc(-[n+]2nc(Nc3cccc4ccccc34)sc2-c2c3ccccc3cc3ccccc23)cc1,/,18,/,83*,/,/
COc1ccc(OC2C(=O)N(c3cc(C)ccc3C)C2c2ccc(OC)c(OC)c2)cc1 (stereo not given),8,-6,22,23,-13,0.8
COc1ccc(CNC(=O)C[C@@H]2C[C@H]3c4cc(NC(=O)C5CCC5)ccc4O[C@H]3[C@@H](CO)O2)cc1,/,/,/,-3,/,/
S=C1NCN(Cc2ccco2)CN1c1cccc2ccccc12,-10,9,/,-5,/,/
CCOC(=O)Cc1csc(NC(=O)c2cc3c(s2)CCCC3)n1,-16,2,10,6,-3,0.9
CN(/C=C/C(=C\C=[N+](C)c1ccccc1)OCCCS(=O)(=O)[O-])c1ccccc1,-7,-3,59*,-9,17,0.4
Cc1cc(OC(C)C(=O)NCCCN2CCOCC2)c2c(C)c(C)c(=O)oc2c1 (stereo not given),/,5,/,-2,/,/
CCCC(=O)N1CCN(c2ccc(NC(=O)c3cc4ccccc4o3)cc2Cl)CC1,-16,14,-2,98*,-32,1
CCCCn1c(N)c(N(CCOC)C(=O)COC(=O)CCOc2ccccc2)c(=O)[nH]c1=O,/,-1,/,0,/,/
CCOC(=O)c1cc2c(=O)n3ccccc3nc2n(Cc2ccco2)c1=NC(=O)c1ccc(OC)cc1,-8,-4,35,8,8,0.7
CCCOc1ccc(C(=O)Nc2nc(C)c(Cc3ccc4c(c3)OCO4)s2)cc1,9,-2,5,-7,-4,1

# Bioassay records: PubChem, several laboratories
